# Entries after “also recorded” stand apart in the source; their conditions may differ. Where a name gives a salt, the structure may show the parent alone.
# How the values were obtained:
# [1] = tested on: P-glycoprotein (P-gp); test: Bidirectional transport across Caco-2 cell monolayers; format: in vitro ADME; conditions: human, Caco-2, with verapamil 100 µM
# Outline: (§1)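 Monolayers of Caco-2 cells were grown on 0.4-μm polycarbonate Transwell inserts (2×10^5 cells/well) and used only after passing a TEER check. Free or TPGS-micelle test compound (2 μg/mL) was added apically or basolaterally and incubated 4 h at 37°C. Receiver fluid was assayed by HPLC. Verapamil was co-incubated 4 h. AP→BL transport was also run at 4°C. Papp = (dQ/dt)/(A·C0); ER = Papp(BL→AP)/Papp(AP→BL).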
# [2] = as above; format: in vitro ADME; conditions: human, Caco-2
# Outline: as §1
# [3] = tested on: Caco-2 cell monolayers; test: as above; format: in vitro ADME; conditions: AP→BL, 4°C
# Outline: as §1
# [4] = In vivo toxicity; design: species or system BALB/c nude mice; conditions: 0.25 mg/kg oral
# Outline: (§2)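 Female BALB/c nude mice (4 weeks old) received MDA-MB-231 cells (1×10^6/mouse) subcutaneously in the right thigh. At 50–100 mm3 they were randomised to PBS, free or micelle-loaded test compound, given 0.25 mg/kg by oral gavage every two days on days 0–14. Tumor size and body weight were taken every two days to day 17, then organs and tumors went to pathology/TUNEL. TIR was derived from mean tumor size, dosed vs control.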
# [5] = tested on: orthotopic TNBC (MDA-MB-231 cells); test: Oral treatment combined with surgery on orthotopic TNBC in nude mice; format: in vivo, BALB/c nude mice; conditions: after tumor resection surgery
# Outline: (§3)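 MDA-MB-231 cells (1×10^6/mouse) were injected into the second right mammary gland of nude mice. Caliper volume was V = (a×b2)/2. At 80–100 mm3, tumors were resected under isoflurane, leaving 5–10% residual. Twenty mice were split into four arms (surgery plus PBS, blank TPGS micelles, free or micelle-loaded test compound), dosed orally at equal volume every two days on days 0–14. Tumor size and body weight were followed every two days to day 17. Organs, including jejunum and lungs, and tumors were then taken for histology.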
# [6] = In vitro release in simulated gastrointestinal fluids; format: physicochemical
# [7] = oral, cited from earlier work
# [8] = tested on: subcutaneous xenografts of MDA-MB-231 cells; test: Oral treatment of subcutaneous TNBC xenografts in nude mice; format: in vivo, BALB/c nude mice
# Outline: as §2
# [9] = mice, oral administration; cited from earlier work
# [10] = In vivo toxicity; design: species or system BALB/c nude mice; conditions: after tumor resection surgery, oral
# Outline: as §3
# [11] = patients with advanced solid tumors
smiles,measurement,setting,value
"O=C(CC1NCCCC1O)Cn1cnc2cc(Br)c(Cl)cc2c1=O (stereo not shown) [HF, Halofuginone hydrobromide]","Papp A→B at 4 h, 2 μg/mL",[1],6.25 ± 0.75 ×10⁻⁶ cm/s
same,"Papp B→A at 4 h, 2 μg/mL",[1],5.9 ± 0.1 ×10⁻⁶ cm/s
same,"efflux ratio at 4 h, 2 μg/mL",[1],0.94
same,"Papp A→B at 4 h, 2 μg/mL",[2],4.73 ± 0.28 ×10⁻⁶ cm/s
same,"Papp B→A at 4 h, 2 μg/mL",[2],8.72 ± 0.16 ×10⁻⁶ cm/s
same,"efflux ratio at 4 h, 2 μg/mL",[2],1.84
same,Papp at 4°C compared with 37°C,[3],lower than those at 37 °C
same,histology of jejunum / bleeding (H&E),[4],jejunum hemorrhage
same,body weight change,[4]; every two days on days 0–14,caused the loss of body weight
same,"expression of Bcl-2, Bax and Caspase-3 in tumor (immunohistochemistry)",[5],regulated by HF and HTPM treatment
same,"lung metastasis (H&E, visual inspection)",[5],normal histological features without any tumors
same,tumor growth vs PBS- and FTPM-treated groups,[5],significant delay in tumor growth
same,tumor necrosis (H&E staining),[5],larger necrotic area than those from the PBS- and FTPM-treated groups
same,tumor inhibition rate (TIR),[5]; every two days on days 0–14,43.57% ± 1.15
same,cumulative release percentage (CRP) of HF,"[6]; simulated gastric fluids, from 0 to 8 hours",53.25%
same,cumulative release percentage (CRP) of HF,"[6]; simulated gastric fluids, from 8 to 12 hours",19.6%
same,cumulative release percentage (CRP) of HF,"[6]; simulated gastric fluids, within 24 hours",80.03%
same,cumulative release percentage (CRP) of HF,"[6]; simulated intestinal fluids, from 0 to 8 hours",54.39%
same,cumulative release percentage (CRP) of HF,"[6]; simulated intestinal fluids, from 8 to 12 hours",18.17%
same,cumulative release percentage (CRP) of HF,"[6]; simulated intestinal fluids, within 24 hours",82.61%
same,"""acute"" maximum tolerated dose (MTD)",[7]; [11],3.5 mg/day
same,dose-limiting toxicities (DLT),[7]; [11],"nausea, vomiting, and fatigue"
same,dose recommended for chronic administration in Phase II clinical studies,[7],0.5 mg/day
same,tumor inhibition rate (TIR),"[8]; 0.25 mg/kg HF, oral gavage, every two days on days 0–14",47.55% ± 1.32
same,tumor size vs untreated mice,"[8]; 0.25 mg/kg oral, 12 days after oral administration",significant reduction in tumor size
same,tumor necrosis (H&E staining),"[8]; 0.25 mg/kg oral, tumor sections",larger necrotic area than those from the PBS group
same,"expression of Bcl-2, Bax and Caspase-3 in tumor (immunohistochemistry)","[8]; 0.25 mg/kg oral, tumor tissues","markedly upregulated the expression of Bax and Caspase-3, and downregulated the expression of Bcl-2"
same,detection in plasma and red blood cells,[9],not detected in plasma and red blood cells
same,"persistence in kidneys, liver and lungs",[9],up to 48 hours
same,body weight change,[10],caused the loss of body weight; also recorded: significant loss of body weight
same,histology of jejunum (H&E),[10],jejunum bleeding; also recorded: jejunum congestion was found

# — PMC9166452 (International Journal of Nanomedicine, 2022)
